Source: PMC2860672 (Biochemistry, 2010)
Values after ≈ are worked out from the molar mass of the structure shown. Read-outs that look alike come from different tables or passages of the source.

Experiments:
O=C(O)c1cccc(O)c1O = assay: purified protein, by the assay type; settings: other: 25°C, pH 7.8, the other substrates fixed and saturating
O=C(O)c1cccc(O)c1 = assay: purified protein, by the assay type; settings: other: 25°C, pH 7.8, the other substrates fixed and saturating
Nc1ccc(C(=O)O)c(O)c1 = assay: purified protein, by the assay type; settings: other: 25°C, pH 7.8, the other substrates fixed and saturating
[1] = target: EntE (dihydroxybenzoate-AMP ligase) (Escherichia coli, UniProt P10378); settings: for Km / kcat: pH 7.8
Chain of EntE (dihydroxybenzoate-AMP ligase) (P10378 whole entry): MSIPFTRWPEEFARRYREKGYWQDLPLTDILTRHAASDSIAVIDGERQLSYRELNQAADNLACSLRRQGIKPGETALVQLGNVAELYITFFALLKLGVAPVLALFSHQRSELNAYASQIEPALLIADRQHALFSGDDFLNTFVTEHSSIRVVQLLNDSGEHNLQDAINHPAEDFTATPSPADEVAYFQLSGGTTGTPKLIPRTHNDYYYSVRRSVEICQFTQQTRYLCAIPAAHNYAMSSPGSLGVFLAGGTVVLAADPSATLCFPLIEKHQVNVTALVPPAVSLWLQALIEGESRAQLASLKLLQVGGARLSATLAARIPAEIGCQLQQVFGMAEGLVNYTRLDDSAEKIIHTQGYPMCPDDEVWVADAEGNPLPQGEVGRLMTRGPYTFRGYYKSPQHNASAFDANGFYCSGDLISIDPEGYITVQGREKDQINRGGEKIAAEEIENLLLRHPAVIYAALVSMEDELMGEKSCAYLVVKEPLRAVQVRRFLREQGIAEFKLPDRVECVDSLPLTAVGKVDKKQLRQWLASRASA

EntE [2] = target: T1, EntE (Escherichia coli, UniProt P10378); settings: competitive ligand in displacement ITC; cited from earlier work
T1 sequence (P10378 whole entry): as above

M. tuberculosis = settings: cited from earlier work
EntE [3] = target: T1, EntE; assay: Dead-end inhibition of EntE by AMPCPP, coupled assay; type: biochemical; settings: holo-EntB-ArCP 4 μM
EntE [4] = target: T1, EntE; assay: ITC of Sal-AMS and DHB-AMS with EntE; type: binding
EntE [5] = target: T1, EntE; type: biochemical
Summary of the method: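 Stopped-flow coupled assay (myokinase/pyruvate kinase/LDH, NADH at 340 nm) in 100 mM HEPES pH 7.8, 10 mM MgCl2, 25°C. […] Bisubstrate adenylate analogues were varied. Equal volumes were mixed with 16 nM EntE and followed for 4 min. The first 20 s were discarded. Five traces were averaged per concentration and fitted to a slow-onset equation; kobs was plotted against inhibitor concentration.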

EntE [6] = target: T1, EntE; assay: ITC of DHB binding to free EntE
Summary of the method: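 DHB binding was run by ITC at 25°C in 50 mM HEPES pH 7.8, 10 mM MgCl2. EntE was dialysed against this buffer and ligand was prepared in the dialysate. EntE concentration came from ε280 = 58 790 M⁻¹ cm⁻¹ and DHB by weight. 50 μM EntE in the cell; 1 mM DHB injected 5 μL every 230 s.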

[7] = 25°C, the other substrates fixed and saturating

EntE (dihydroxybenzoate-AMP ligase) (Escherichia coli K-12)
Km (O=C(O)c1cccc(O)c1O): 2.5 ± 0.3 µM | kcat/Km (O=C(O)c1cccc(O)c1O): 880000 M⁻¹ s⁻¹ | Km (O=C(O)c1cccc(O)c1): 70 ± 8 µM | kcat (O=C(O)c1cccc(O)c1): 0.3 ± 0.01 s⁻¹ | kcat/Km (O=C(O)c1cccc(O)c1): 4600 M⁻¹ s⁻¹ | Km (Nc1ccc(C(=O)O)c(O)c1): 3100 ± 300 µM

O=C(O)c1ccccc1O [salicylic acid]
Km [1, 7]: 70 ± 4 µM | kcat [1]: 0.8 ± 0.1 s⁻¹ | KA^B (EntE [2]): 4740 M⁻¹

NNC(=O)c1ccncc1 [isoniazid]
MIC99 (M. tuberculosis): 0.18 µM (≈ 0.0247 µg/mL)

Nc1ncnc2c1ncn2C1OC(COP(=O)(O)CP(=O)(O)OP(=O)(O)O)C(O)C1O (stereo not drawn) [AMPCPP, α, β-methyleneadenosine 5′-triphosphate]
inhibition pattern versus ATP (EntE [3]; varied ATP, saturating DHB (80 μM)): competitive inhibition | inhibition pattern versus DHB (EntE [3]; varied DHB, saturating ATP (5 mM)): uncompetitive inhibition

Nc1ncnc2c1ncn2[C@@H]1O[C@H](COS(=O)(=O)NC(=O)c2cccc(O)c2O)[C@@H](O)[C@H]1O [DHB-AMS, 5′-O-[N-(2,3-dihydroxybenzoyl)sulfamoyl]adenosine]
TΔS (EntE [4]; 293 K, calculated from eq 11): -0.4 kcal/mol | −ΔG (EntE [4]; 293 K, calculated from eq 11): 15.0 kcal/mol | fold lower KD than Sal-AMS (EntE [4]; ITC): 10 fold | Kd (EntE [4]; KA, displacement ITC with 200 mM salicylic acid, 293 K, pH 8.0): 0.00627 nM | Kd (EntE [4]; KD, displacement ITC with salicylic acid, KD = 1/KA, 20°C): 0.0075 nM | n (number of binding sites per monomer) (EntE [4]; displacement ITC): 1.12 ± 0.03 | −ΔH (EntE [4]; stoichiometric titration at high c, 293 K): 15.4 kcal/mol | Ki (EntE [5]): 3.8 nM | type of inhibition (EntE [5]; time-courses of product formation): slow-onset tight-binding inhibitors

O=C(O)c1cccc(O)c1O [DHB, 2,3-dihydroxybenzoic acid]
Kd (EntE [6]): 8700 nM | n (EntE [6]; one-set of sites model): 0.824 ± 0.00512 | KA (EntE [6]; one-set of sites model, 25°C): 115000 ± 2800 M⁻¹ | ΔH (EntE [6]; one-set of sites model, 25°C): -16.5 ± 0.14 kcal/mol | ΔS (EntE [6]; one-set of sites model, 25°C): −32.2 cal mol^−1 K ^−1

Nc1ccc(C(=O)O)cc1 [4-aminobenzoic acid]
substrate activity for the EntE reaction ([1]; tested as substrate in the coupled assay): no activity was observed

CC(C)(CO)[C@@H](O)C(=O)NCCC(=O)NCCS [D-pantetheine]
Km [1, 7]: 34200 ± 2000 µM | kcat [1, 7]: 0.9 ± 0.1 s⁻¹
